# Measurements published in ChEMBL document CHEMBL1208782, “Synthesis and pharmacological validation of a novel series of non-steroidal FXR agonists” (Bioorg Med Chem Lett, 2010).
# Active and inactive are the calls of the source. The rule behind the calls is not given here.
# What was measured:
# [1] = Drug level in db/db mouse bile measured metabolites as glucuronide at 5 mg/kg, po after 240 mins; format: ADME, organism-based; design: dose 5 mg/kg, route oral; conditions: in vivo, 4 h
# [2] = Drug level in db/db mouse bile measured metabolites as taurine amide at 1 mg/kg, iv after 240 mins; format: ADME, organism-based; design: dose 1 mg/kg, route intravenous; conditions: in vivo, 4 h
# Outline: (§1)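 Mice got a single dose, 5 mg/kg po or 1 mg/kg iv. Liver and bile were sampled 240 min after dosing. Parent carboxylic acid, its acyl-glucuronide and its taurine amide were quantified separately, in ng/mL. Glucuronide identity was confirmed by glucuronidase digestion of bile or bile extracts, which regenerated the parent.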
# [3] = Plasma concentration in db/db mouse at 1 mg/kg, iv after 30 mins; format: ADME, organism-based; design: dose 1 mg/kg, route intravenous; conditions: read-out: Drug uptake
# Outline: (§2)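 Single dose to mice, 5 mg/kg po or 1 mg/kg iv. Plasma was sampled at 5, 10, 30, 90 and 240 min. Only parent compound was measured, in ng/mL.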
# [4] = molecular target: Peroxisome proliferator-activated receptor alpha (Homo sapiens, UniProt Q07869); test: Agonist activity at PPARalpha-LBD expressed in HEK293 cells assessed as Gal4-DBD interaction by cellular mammalian one hybrid assay; format: functional, cell-based
# Sequence of Peroxisome proliferator-activated receptor alpha (Q07869 whole entry, the tested form may be a part): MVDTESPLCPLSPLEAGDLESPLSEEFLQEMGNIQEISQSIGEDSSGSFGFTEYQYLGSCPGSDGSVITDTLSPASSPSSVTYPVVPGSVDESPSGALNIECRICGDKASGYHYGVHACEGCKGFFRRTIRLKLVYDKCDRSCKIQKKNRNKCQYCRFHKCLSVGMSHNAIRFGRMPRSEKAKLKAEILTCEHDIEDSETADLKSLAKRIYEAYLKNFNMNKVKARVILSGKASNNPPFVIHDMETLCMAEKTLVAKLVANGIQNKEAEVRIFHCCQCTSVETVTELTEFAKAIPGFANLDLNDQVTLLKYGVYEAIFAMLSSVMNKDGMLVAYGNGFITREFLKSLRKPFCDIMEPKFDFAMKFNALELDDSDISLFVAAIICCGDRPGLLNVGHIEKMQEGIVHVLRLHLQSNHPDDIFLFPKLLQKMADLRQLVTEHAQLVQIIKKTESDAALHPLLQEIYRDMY
# [5] = Plasma concentration in db/db mouse at 5 mg/kg, po after 30 mins; format: ADME, organism-based; design: dose 5 mg/kg, route oral; conditions: read-out: Drug uptake; outline: as §2
# [6] = Drug level in db/db mouse bile measured metabolites as taurine amide at 5 mg/kg, po after 240 mins; format: ADME, organism-based; design: dose 5 mg/kg, route oral; conditions: in vivo, 4 h; outline: as §1
# Liver [7] = test: Drug level in db/db mouse liver measured metabolites as glucuronide at 5 mg/kg, po after 240 mins; format: ADME, organism-based; design: dose 5 mg/kg, route oral; conditions: in vivo, 4 h; outline: as §1
# Mus musculus [8] = test: Reduction in total plasma triglyceride level in db/db mouse at 1-25 mg/kg bid after 12 days; format: functional, organism-based
# Outline: (§3)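 C57BL/KSK-mLep^db/mLep^db mice were dosed orally at 1, 5 and 25 mg/kg b.i.d. for 12 days. Total plasma triglycerides and total plasma cholesterol were measured, with cholesterol reported as mg/dl. Significance was given at p<0.05, <0.01 and <0.001 levels.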
# [9] = molecular target: T1, PXR (nuclear receptor subfamily 1 group I member 2) (Homo sapiens, UniProt O75469); test: Agonist activity at PXR-LBD expressed in HEK293 cells assessed as Gal4-DBD interaction by cellular mammalian one hybrid assay relative to SR-12813; format: functional, cell-based; conditions: HEK293 cells expressing PXR-LBD, read-out: Efficacy
# T1 sequence (O75469 whole entry): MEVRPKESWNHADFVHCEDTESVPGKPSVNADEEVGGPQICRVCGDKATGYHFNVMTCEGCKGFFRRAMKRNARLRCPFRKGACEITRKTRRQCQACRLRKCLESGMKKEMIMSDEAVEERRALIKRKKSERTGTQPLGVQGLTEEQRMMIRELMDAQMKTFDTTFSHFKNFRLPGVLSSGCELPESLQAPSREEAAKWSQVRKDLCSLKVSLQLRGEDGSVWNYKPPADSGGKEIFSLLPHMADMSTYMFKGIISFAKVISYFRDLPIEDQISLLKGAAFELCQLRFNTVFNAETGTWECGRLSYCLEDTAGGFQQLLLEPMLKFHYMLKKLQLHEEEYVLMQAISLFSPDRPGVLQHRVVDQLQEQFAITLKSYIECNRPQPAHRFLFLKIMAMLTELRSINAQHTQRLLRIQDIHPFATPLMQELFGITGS
# Mus musculus [10] = test: Volume of distribution in db/db mouse at 5 mg/kg, po; format: ADME, organism-based; design: dose 5 mg/kg, route oral; conditions: in vivo
# Outline: (§4)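 Derived from the single-dose mouse plasma time courses of parent compound, 5-240 min. Dosing was 5 mg/kg po or 1 mg/kg iv. Volume of distribution is in mL/kg, clearance in mL/h/kg, and oral bioavailability in %.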
# [11] = Plasma concentration in db/db mouse at 5 mg/kg, po after 5 mins; format: ADME, organism-based; design: dose 5 mg/kg, route oral; conditions: read-out: Drug uptake; outline: as §2
# [12] = Plasma concentration in db/db mouse at 1 mg/kg, iv after 5 mins; format: ADME, organism-based; design: dose 1 mg/kg, route intravenous; conditions: read-out: Drug uptake; outline: as §2
# [13] = Plasma concentration in db/db mouse at 5 mg/kg, po after 90 mins; format: ADME, organism-based; design: dose 5 mg/kg, route oral; conditions: read-out: Drug uptake; outline: as §2
# [14] = molecular target: Peroxisome proliferator-activated receptor gamma (Homo sapiens, UniProt P37231); test: Agonist activity at PPARgamma-LBD expressed in HEK293 cells assessed as Gal4-DBD interaction by cellular mammalian one hybrid assay; format: functional, cell-based
# Sequence of Peroxisome proliferator-activated receptor gamma (P37231 whole entry, the tested form may be a part): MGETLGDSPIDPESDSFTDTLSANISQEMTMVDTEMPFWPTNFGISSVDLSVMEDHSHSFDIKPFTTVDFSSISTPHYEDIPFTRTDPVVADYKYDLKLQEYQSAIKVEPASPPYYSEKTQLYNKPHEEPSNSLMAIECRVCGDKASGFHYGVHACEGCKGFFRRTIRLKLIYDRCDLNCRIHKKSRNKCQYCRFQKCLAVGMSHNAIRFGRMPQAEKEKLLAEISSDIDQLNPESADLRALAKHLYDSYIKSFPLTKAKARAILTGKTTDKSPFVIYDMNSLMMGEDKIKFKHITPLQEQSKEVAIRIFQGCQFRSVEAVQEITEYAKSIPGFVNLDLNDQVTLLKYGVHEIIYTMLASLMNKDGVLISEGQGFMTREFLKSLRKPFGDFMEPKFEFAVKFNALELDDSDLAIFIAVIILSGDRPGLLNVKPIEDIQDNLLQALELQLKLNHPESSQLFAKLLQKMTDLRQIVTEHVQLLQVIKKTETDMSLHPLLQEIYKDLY
# [15] = Drug level in db/db mouse liver at 25 mg/kg bid after 4 hrs by LC/MS-MS analysis; format: ADME, organism-based; design: dose 25 mg/kg; conditions: read-out: Drug uptake
# Outline: (§5)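 db/db mice were dosed twice daily for 12 days. Plasma and liver concentrations were determined 4 h and 24 h after the last administration.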
# [16] = Drug level in db/db mouse bile measured metabolites as carboxylic acid at 1 mg/kg, iv after 240 mins; format: ADME, organism-based; design: dose 1 mg/kg, route intravenous; conditions: in vivo, 4 h
# Mus musculus [17] = test: Reduction in total plasma cholesterol level in db/db mouse at 1-25 mg/kg bid after 12 days; format: functional, organism-based; outline: as §3
# [18] = Plasma concentration in db/db mouse at 25 mg/kg bid after 24 hrs by LC/MS-MS analysis; format: ADME, organism-based; design: dose 25 mg/kg; conditions: read-out: Drug uptake; outline: as §5
# Estrogen receptor = Estrogen receptor (Homo sapiens, UniProt P03372); test: Agonist activity at ERalpha-LBD expressed in HEK293 cells assessed as Gal4-DBD interaction by cellular mammalian one hybrid assay; format: functional, cell-based
# Sequence of Estrogen receptor (P03372 whole entry, the tested form may be a part): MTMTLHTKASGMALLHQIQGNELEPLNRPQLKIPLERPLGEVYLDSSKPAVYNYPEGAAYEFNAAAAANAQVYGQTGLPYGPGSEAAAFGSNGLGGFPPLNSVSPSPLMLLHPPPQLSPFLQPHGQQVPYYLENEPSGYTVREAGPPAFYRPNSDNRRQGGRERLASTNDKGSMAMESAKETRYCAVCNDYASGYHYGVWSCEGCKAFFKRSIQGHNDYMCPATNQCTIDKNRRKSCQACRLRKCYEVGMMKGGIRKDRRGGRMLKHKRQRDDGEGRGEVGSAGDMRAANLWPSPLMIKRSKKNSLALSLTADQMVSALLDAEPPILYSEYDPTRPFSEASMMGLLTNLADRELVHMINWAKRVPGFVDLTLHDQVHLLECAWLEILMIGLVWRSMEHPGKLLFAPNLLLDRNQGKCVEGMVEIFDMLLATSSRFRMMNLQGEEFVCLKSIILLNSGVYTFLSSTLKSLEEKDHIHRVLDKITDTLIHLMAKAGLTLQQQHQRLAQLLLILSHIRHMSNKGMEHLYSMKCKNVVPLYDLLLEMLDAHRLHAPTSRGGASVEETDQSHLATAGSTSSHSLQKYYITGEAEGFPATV
# [19] = Plasma concentration in db/db mouse at 1 mg/kg, iv after 10 mins; format: ADME, organism-based; design: dose 1 mg/kg, route intravenous; conditions: read-out: Drug uptake; outline: as §2
# Mus musculus [20] = test: Volume of distribution in db/db mouse at 1 mg/kg, iv; format: ADME, organism-based; design: dose 1 mg/kg, route intravenous; conditions: in vivo; outline: as §4
# Estrogen receptor beta = Estrogen receptor beta (Homo sapiens, UniProt Q92731); test: Agonist activity at ERbeta-LBD expressed in HEK293 cells assessed as Gal4-DBD interaction by cellular mammalian one hybrid assay; format: functional, cell-based
# Sequence of Estrogen receptor beta (Q92731 whole entry, the tested form may be a part): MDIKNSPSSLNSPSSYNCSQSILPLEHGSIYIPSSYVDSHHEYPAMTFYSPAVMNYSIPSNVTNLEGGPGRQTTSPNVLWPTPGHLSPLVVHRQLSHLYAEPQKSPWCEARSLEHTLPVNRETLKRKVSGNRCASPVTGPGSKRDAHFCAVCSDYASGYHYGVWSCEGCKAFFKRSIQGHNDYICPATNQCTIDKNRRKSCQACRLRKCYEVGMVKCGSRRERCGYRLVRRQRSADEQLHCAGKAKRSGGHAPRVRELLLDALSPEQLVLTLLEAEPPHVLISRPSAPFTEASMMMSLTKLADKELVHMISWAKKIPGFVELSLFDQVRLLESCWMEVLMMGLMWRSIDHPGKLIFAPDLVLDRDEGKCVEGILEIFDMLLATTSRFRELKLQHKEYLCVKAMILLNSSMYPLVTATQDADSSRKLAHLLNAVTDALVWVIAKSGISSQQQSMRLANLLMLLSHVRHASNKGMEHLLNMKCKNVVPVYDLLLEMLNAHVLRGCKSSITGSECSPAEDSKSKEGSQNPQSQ
# [21] = Clearance in db/db mouse at 5 mg/kg, po; format: ADME, organism-based; design: dose 5 mg/kg, route oral; conditions: in vivo
# Outline: (§6)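 Mice received a single dose of 5 mg/kg po or 1 mg/kg iv. Plasma was sampled at 5, 10, 30, 90 and 240 min and the parent compound alone was measured (ng/mL). Clearance (mL/h/kg), Vd (mL/kg) and oral bioavailability were derived from these plasma profiles.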
# [22] = Oral bioavailability in db/db mouse at 5 mg/kg, po; format: ADME, organism-based; conditions: in vivo; outline: as §4
# [23] = Plasma concentration in db/db mouse at 1 mg/kg, iv after 90 mins; format: ADME, organism-based; design: dose 1 mg/kg, route intravenous; conditions: read-out: Drug uptake; outline: as §2
# [24] = Plasma concentration in db/db mouse at 5 mg/kg, po after 240 mins; format: ADME, organism-based; design: dose 5 mg/kg, route oral; conditions: read-out: Drug uptake; outline: as §2
# [25] = Plasma concentration in db/db mouse at 5 mg/kg, po after 10 mins; format: ADME, organism-based; design: dose 5 mg/kg, route oral; conditions: read-out: Drug uptake; outline: as §2
# Liver [26] = test: Drug level in db/db mouse liver measured metabolites as carboxylic acid at 5 mg/kg, po after 240 mins; format: ADME, organism-based; design: dose 5 mg/kg, route oral; conditions: in vivo, 4 h; outline: as §1
# [27] = Drug level in db/db mouse bile measured metabolites as glucuronide at 1 mg/kg, iv after 240 mins; format: ADME, organism-based; design: dose 1 mg/kg, route intravenous; conditions: in vivo, 4 h
# [28] = Plasma concentration in db/db mouse at 25 mg/kg bid after 4 hrs by LC/MS-MS analysis; format: ADME, organism-based; design: dose 25 mg/kg; conditions: read-out: Drug uptake; outline: as §5
# [29] = Clearance in db/db mouse at 1 mg/kg, iv; format: ADME, organism-based; design: dose 1 mg/kg, route intravenous; conditions: in vivo; outline: as §6
# [30] = Drug level in db/db mouse bile measured metabolites as carboxylic acid at 5 mg/kg, po after 240 mins; format: ADME, organism-based; design: dose 5 mg/kg, route oral; conditions: in vivo, 4 h
# Liver [31] = test: Drug level in db/db mouse liver measured metabolites as carboxylic acid at 1 mg/kg, iv after 240 mins; format: ADME, organism-based; design: dose 1 mg/kg, route intravenous; conditions: in vivo, 4 h; outline: as §1
# Liver [32] = test: Drug level in db/db mouse liver measured metabolites as taurine amide at 5 mg/kg, po after 240 mins; format: ADME, organism-based; design: dose 5 mg/kg, route oral; conditions: in vivo, 4 h; outline: as §1
Drug uptake [1],Drug uptake [2],concentration at 0.5 h [3],EC50 [4],concentration at 0.5 h [5],Drug uptake [6],Drug uptake (Liver [7]),Emax [9],Vd (Mus musculus [10]),concentration at 5 min [11],concentration at 5 min [12],concentration at 1.5 h [13],EC50 [14],concentration at 4 h [15],Drug uptake [16],concentration at 24 h [18],EC50 (Estrogen receptor),concentration at 10 min [19],Compound,Activity (Mus musculus [8]),Activity (Mus musculus [17]),further results
2807 ng/mL,10013 ng/mL,325 ng/mL,> 10 µM,531 ng/mL,47638 ng/mL,172 ng/mL,67%,5.2 L/kg,427 ng/mL,745 ng/mL,370 ng/mL,> 10 µM,14800 nM,173 ng/mL,11 nM,> 10 µM,437 ng/mL,CN(Cc1ccc(C(=O)O)cc1)c1ccc(OCc2c(-c3c(Cl)cccc3Cl)noc2C2CC2)nc1C(F)(F)F,Active,Active,Vd (Mus musculus [20]): 1.24 L/kg; EC50 (Estrogen receptor beta): > 10 µM; CL/F [21]: 67.9 mL/min/kg; bioavailability [22]: 16.1%; concentration at 1.5 h [23]: 398 ng/mL; concentration at 4 h [24]: 52 ng/mL; concentration at 10 min [25]: 283 ng/mL; Drug uptake (Liver [26]): 257 ng/mL; Drug uptake [27]: 150 ng/mL; concentration at 4 h [28]: 344 nM; clearance [29]: 11.9 mL/min/kg; Drug uptake [30]: 1446 ng/mL; Drug uptake (Liver [31]): 23 ng/mL
18928 ng/mL,11927 ng/mL,361 ng/mL,> 10 µM,420 ng/mL,22443 ng/mL,2872 ng/mL,60%,5.26 L/kg,57 ng/mL,1620 ng/mL,267 ng/mL,> 10 µM,10400 nM,472 ng/mL,3 nM,> 10 µM,1600 ng/mL,CC(C)c1onc(-c2c(Cl)cccc2Cl)c1COc1ccc(N(C)Cc2ccc(C(=O)O)cc2)c(C(F)(F)F)n1,Active,Active,Drug uptake (Liver [32]): 372 ng/mL; Vd (Mus musculus [20]): 0.931 L/kg; EC50 (Estrogen receptor beta): > 10 µM; CL/F [21]: 104 mL/min/kg; bioavailability [22]: 16.2%; concentration at 1.5 h [23]: 122 ng/mL; concentration at 4 h [24]: 14 ng/mL; concentration at 10 min [25]: 92 ng/mL; Drug uptake (Liver [26]): 1512 ng/mL; Drug uptake [27]: 4261 ng/mL; concentration at 4 h [28]: 512 nM; clearance [29]: 16.8 mL/min/kg; Drug uptake [30]: 1697 ng/mL; Drug uptake (Liver [31]): 262 ng/mL
–,–,–,–,–,–,–,62%,–,–,–,–,–,–,–,–,–,–,CN(Cc1cccc(C(=O)O)c1)c1ccc(OCc2c(-c3c(Cl)cccc3Cl)noc2C2CC2)nc1C(F)(F)F,–,–,–
